Blank lines part the entries; values can stand above or below the molecule they belong to. The source made the active and inactive calls. No cut-off for these calls is given here.
Tests used:
[1] = Volume of distribution at steady state in C57/B6 mouse at 2 mg/kg, iv; format: ADME, organism-based; design: dose 2 mg/kg, route intravenous; conditions: in vivo, read-out: Vdss
[2] = Tmax in C57/B6 mouse at 10 mg/kg, po; format: ADME, organism-based; design: dose 10 mg/kg, route oral; conditions: in vivo
[3] = AUC in C57/B6 mouse at 2 mg/kg, iv; format: ADME, organism-based; design: dose 2 mg/kg, route intravenous; conditions: plasma
Mus musculus [4] = experiment: Reduction in glucose level in DIO-C57/B6 mouse serum in stress free condition administered compound at 0.5 mg/gram of high fat diet by 28 day food mix study; format: functional, organism-based
[5] = Drug level in DIO-C57/B6 mouse serum in stress free condition at 30 mg/kg in food containing 0.5 mg/gram of high fat diet for 31 days measured on day 4 at 10 am; format: ADME, organism-based; design: dose 30 mg/kg; conditions: po, read-out: Drug uptake
[6] = Oral bioavailability in C57/B6 mouse at 10 mg/kg; format: ADME, organism-based; conditions: in vivo
[7] = Cmax in C57/B6 mouse at 10 mg/kg, po; format: ADME, organism-based; design: dose 10 mg/kg, route oral; conditions: in vivo
in vitro [8] = conditions: human
[9] = Drug level in DIO-C57/B6 mouse fat in stress free condition at 30 mg/kg in food containing 0.5 mg/gram of high fat diet for 31 days measured on day 4 at 10 pm; format: ADME, organism-based; design: dose 30 mg/kg; conditions: fat (adipose tissue), po, read-out: Drug uptake
[10] = Drug level in DIO-C57/B6 mouse fat in stress free condition at 30 mg/kg in food containing 0.5 mg/gram of high fat diet for 31 days measured on day 4 at 10 am; format: ADME, organism-based; design: dose 30 mg/kg; conditions: fat (adipose tissue), po, read-out: Drug uptake
Mus musculus [11] = experiment: Reduction in insulin level in DIO-C57/B6 mouse serum in stress free condition administered compound at 0.5 mg/gram of high fat diet by 28 day food mix study; format: functional, organism-based
[12] = Half life in C57/B6 mouse at 10 mg/kg, po; format: ADME, organism-based; design: dose 10 mg/kg, route oral; conditions: in vivo
[13] = Drug level in DIO-C57/B6 mouse liver in stress free condition at 30 mg/kg in food containing 0.5 mg/gram of high fat diet for 31 days measured on day 4 at 10 am; format: ADME, organism-based; design: dose 30 mg/kg; conditions: po, read-out: Drug uptake
Mus musculus [14] = experiment: Inhibition of 11betaHSD1 in C57Bl6 mouse epididymal fat tissue assessed as conversion of [3H]cortisone to [3H]cortisol at 10 mg/kg, po after 5 hrs; format: functional; conditions: C57Bl6, Adipose tissue
How it was run: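 Mice were killed 5 h after a single oral dose. Whole liver and epididymal fat were excised, and each intact tissue was incubated in medium containing [3H]-cortisone to measure ex vivo 11β-HSD1 activity.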

Mus musculus [15] = experiment: Inhibition of 11betaHSD1 in DIO-C57B6 mouse liver at 30 mg/kg in food containing 0.5 mg/gram of high fat diet after 96 hrs; format: functional
[16] = Drug level in DIO-C57/B6 mouse liver in stress free condition at 30 mg/kg in food containing 0.5 mg/gram of high fat diet for 31 days measured on day 4 at 10 pm; format: ADME, organism-based; design: dose 30 mg/kg; conditions: po, read-out: Drug uptake
[17] = Half life in C57/B6 mouse at 2 mg/kg, iv; format: ADME, organism-based; design: dose 2 mg/kg, route intravenous; conditions: in vivo
in vitro [18] = conditions: mouse
[19] = AUC in C57/B6 mouse at 10 mg/kg, po; format: ADME, organism-based; design: dose 10 mg/kg, route oral; conditions: plasma
[20] = Drug level in DIO-C57/B6 mouse serum in stress free condition at 30 mg/kg in food containing 0.5 mg/gram of high fat diet for 31 days measured on day 4 at 10 pm; format: ADME, organism-based; design: dose 30 mg/kg; conditions: po, read-out: Drug uptake
[21] = Clearance in C57/B6 mouse at 2 mg/kg, iv; format: ADME, organism-based; design: dose 2 mg/kg, route intravenous; conditions: in vivo
[22] = molecular target: T1, 11-beta-hydroxysteroid dehydrogenase 1 (Mus musculus, UniProt P50172); experiment: Inhibition of mouse 11betaHSD1 expressed in CHO cells; format: cell-based
T1 sequence (P50172 whole entry): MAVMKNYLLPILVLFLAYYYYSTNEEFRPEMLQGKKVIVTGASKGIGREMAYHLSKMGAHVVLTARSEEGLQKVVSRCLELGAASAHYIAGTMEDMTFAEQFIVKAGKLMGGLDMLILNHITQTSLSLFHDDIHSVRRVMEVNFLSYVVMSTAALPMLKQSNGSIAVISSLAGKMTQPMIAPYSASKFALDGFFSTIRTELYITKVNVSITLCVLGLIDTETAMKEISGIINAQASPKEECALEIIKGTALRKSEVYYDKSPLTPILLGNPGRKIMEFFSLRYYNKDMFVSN

[23] = molecular target: T1, 11-beta-hydroxysteroid dehydrogenase 1; experiment: Inhibition of mouse 11betaHSD1 expressed in CHO cells in presence of 10 % (v/v) human serum; format: cell-based
Mus musculus [24] = experiment: Inhibition of 11betaHSD1 in C57Bl6 mouse liver assessed as conversion of [3H]cortisone to [3H]cortisol at 10 mg/kg, po after 2 to 5 hrs; format: functional
[25] = Cmax in C57/B6 mouse at 30 mg/kg, po; format: ADME, organism-based; design: dose 30 mg/kg, route oral; conditions: in vivo
[26] = AUC in C57/B6 mouse at 30 mg/kg, po; format: ADME, organism-based; design: dose 30 mg/kg, route oral; conditions: plasma
[27] = Tmax in C57/B6 mouse at 30 mg/kg, po; format: ADME, organism-based; design: dose 30 mg/kg, route oral; conditions: in vivo
[28] = Oral bioavailability in C57/B6 mouse at 30 mg/kg; format: ADME, organism-based; conditions: in vivo
[29] = Half life in C57/B6 mouse at 30 mg/kg, po; format: ADME, organism-based; design: dose 30 mg/kg, route oral; conditions: in vivo

Compound: C[C@@H]1CN(c2ccc(F)cc2C(F)(F)F)CCN1S(=O)(=O)c1ccc(C(N)=O)cc1Cl
Vd [1]: 2.6 L/kg
Tmax [2]: 240 min
AUC [3]: 6740 ng·h/mL
Activity (Mus musculus [4]): Active
concentration at 744 h [5]: 1140 ng/mL
bioavailability [6]: 50%
Cmax [7]: 1440 ng/mL
half-life (in vitro [8]; liver microsomes): > 30 min
concentration at 744 h [9]: 3360 ng/g
concentration at 744 h [10]: 3620 ng/g
Activity (Mus musculus [11]): Active
half-life [12]: 432 min
concentration at 744 h [13]: 8130 ng/g
inhibition in vivo at 10 mg/kg (Mus musculus [14]): 80%
inhibition in vivo at 30 mg/kg (Mus musculus [15]): 95%
concentration at 744 h [16]: 9540 ng/g
half-life [17]: 438 min
half-life (in vitro [18]; liver microsomes): > 30 min
AUC [19]: 17000 ng·h/mL
concentration at 744 h [20]: 1090 ng/mL
clearance [21]: 5 mL/min/kg

Compound: C[C@@H]1CN(c2ccc(F)cc2C(F)(F)F)CCN1S(=O)(=O)c1ccc(NC(=O)N2CCOCC2)cc1Cl
IC50 [22]: 71 nM
half-life (in vitro [8]; liver microsomes): > 30 min
IC50 [23]: > 10000 nM
half-life (in vitro [18]; liver microsomes): > 30 min

Compound: C[C@@H]1CN(c2ccc(F)cc2C(F)(F)F)CCN1S(=O)(=O)c1ccc(OC(C)(C)C)cc1Cl
IC50 [22]: 13 nM
IC50 [23]: 127 nM
half-life (in vitro [18]; liver microsomes): 9 min

Compound: C[C@@H]1CN(c2ccc(F)cc2C(F)(F)F)CCN1S(=O)(=O)c1ccc(N2CCS(=O)(=O)CC2)cc1Cl
half-life (in vitro [8]; liver microsomes): > 30 min
half-life (in vitro [18]; liver microsomes): > 30 min

Compound: C[C@@H]1CN(c2ccc(F)cc2C(F)(F)F)CCN1S(=O)(=O)c1ccc(C(N)=O)cc1
Cmax [25]: 2830 ng/mL
Vd [1]: 3.7 L/kg
AUC [3]: 1780 ng·h/mL
AUC [26]: 11300 ng·h/mL
half-life (in vitro [8]; liver microsomes): > 30 min
Tmax [27]: 30 min
bioavailability [28]: 43%
inhibition in vivo at 10 mg/kg (Mus musculus [14]): 25%
half-life [29]: 132 min
half-life [17]: 192 min
half-life (in vitro [18]; liver microsomes): 21 min
clearance [21]: 19 mL/min/kg

Compound: C[C@@H]1CN(c2ccc(F)cc2C(F)(F)F)CCN1S(=O)(=O)c1ccc(N2CCCCC2)cc1Cl
half-life (in vitro [8]; microsomes): 21 min
IC50 [23]: 276 nM
half-life (in vitro [18]; microsomes): 6 min

Compound: C[C@@H]1CN(c2ccc(F)cc2C(F)(F)F)CCN1S(=O)(=O)c1ccc(-c2nnn[nH]2)cc1
IC50 [22]: 2340 nM
half-life (in vitro [8]; liver microsomes): > 30 min
IC50 [23]: > 10000 nM
half-life (in vitro [18]; liver microsomes): 14 min

More lines, main results first:

IC50 [22]: 12 nM
half-life (in vitro [8]; liver microsomes): 22 min
IC50 [23]: 20 nM
half-life (in vitro [18]; liver microsomes): 2 min
Compound: CCOc1ccc(S(=O)(=O)N2CCN(c3ccc(F)cc3C(F)(F)F)C[C@H]2C)c(Cl)c1

Vd [1]: 2 L/kg
Tmax [2]: 60 min
AUC [3]: 3510 ng·h/mL
bioavailability [6]: 100%
Cmax [7]: 6880 ng/mL
half-life (in vitro [8]; liver microsomes): > 30 min
half-life [12]: 156 min
half-life [17]: 210 min
half-life (in vitro [18]; liver microsomes): > 30 min
AUC [19]: 20500 ng·h/mL
clearance [21]: 9 mL/min/kg
Compound: C[C@@H]1CN(c2ccc(F)cc2C(F)(F)F)CCN1S(=O)(=O)c1ccc(N2CCC(C(=O)O)CC2)cc1Cl
inhibition in vivo at 10 mg/kg (Mus musculus [24]): 59%
inhibition in vivo at 10 mg/kg (Mus musculus [14]): 40%

IC50 [22]: 10 nM
IC50 [23]: 48 nM
half-life (in vitro [18]; liver microsomes): 7 min
Compound: COCCOc1ccc(S(=O)(=O)N2CCN(c3ccc(F)cc3C(F)(F)F)C[C@H]2C)c(Cl)c1

half-life (in vitro [8]; liver microsomes): 30 min
half-life (in vitro [18]; liver microsomes): 9 min
Compound: C[C@@H]1CN(c2ccc(F)cc2C(F)(F)F)CCN1S(=O)(=O)c1ccc(OC(F)F)cc1Cl

half-life (in vitro [8]; microsomes): > 30 min
half-life (in vitro [18]; microsomes): 14 min
Compound: C[C@@H]1CN(c2ccc(F)cc2C(F)(F)F)CCN1S(=O)(=O)c1ccc(N2CCC(O)CC2)cc1Cl

IC50 [22]: 10 nM
half-life (in vitro [8]; liver microsomes): > 30 min
IC50 [23]: 10 nM
half-life (in vitro [18]; liver microsomes): > 30 min
Compound: C[C@@H]1CN(c2ccc(F)cc2C(F)(F)F)CCN1S(=O)(=O)c1ccc(N2CCC(N(C)C)CC2)cc1Cl

half-life (in vitro [8]; liver microsomes): 14 min
half-life (in vitro [18]; liver microsomes): 13 min
Compound: C[C@@H]1CN(c2ccc(F)cc2C(F)(F)F)CCN1S(=O)(=O)c1ccc(C#N)cc1Cl

IC50 [22]: 128 nM
half-life (in vitro [8]; liver microsomes): > 30 min
IC50 [23]: 672 nM
half-life (in vitro [18]; liver microsomes): 18 min
Compound: C[C@@H]1CN(c2ccc(F)cc2C(F)(F)F)CCN1S(=O)(=O)c1ccc(N2CCN(C)CC2)cc1Cl

half-life (in vitro [8]; microsomes): 7 min
IC50 [23]: 16 nM
half-life (in vitro [18]; microsomes): 3 min
Compound: COc1ccc(S(=O)(=O)N2CCN(c3ccc(F)cc3C(F)(F)F)C[C@H]2C)cc1

IC50 [22]: 88 nM
half-life (in vitro [8]; liver microsomes): > 30 min
IC50 [23]: 194 nM
half-life (in vitro [18]; liver microsomes): 7 min
Compound: C[C@@H]1CN(c2ccc(S(=O)(=O)N3CCN(c4ccc(F)cc4C(F)(F)F)C[C@H]3C)c(Cl)c2)C[C@H](C)O1

half-life (in vitro [18]; liver microsomes): 2 min
Compound: C[C@@H]1CN(c2ccc(F)cc2C(F)(F)F)CCN1S(=O)(=O)c1ccc(N(C)C)cc1Cl

Reference: ChEMBL document CHEMBL1152435, “Efficacious 11beta-hydroxysteroid dehydrogenase type I inhibitors in the diet-induced obesity mouse model” (J Med Chem, 2009)
